# Data reported in ChEMBL document CHEMBL1681666, “Synthesis and in vitro screening of novel N-benzyl aplysinopsin analogs as potential anticancer agents” (2011).
# Experiments:
# Type in all cases: functional
# [1] = test system: SK-MEL-28; assay: Anticancer activity against human SK-MEL-28 cells
# Outline: (§1)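 NCI 60-cell human tumour panel (leukemia, lung, colon, CNS, melanoma, ovarian, renal, prostate, breast). A first-stage single-dose screen at 10 µM was run. Compounds giving over 60% growth inhibition in at least eight lines went on to a five-dose response. Effect was plotted against log10 molar concentration per line. GI50 is the concentration giving 50% reduction in net protein increase versus control cells. LC50 is the concentration lethal to 50% of cells.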
# [2] = test system: SK-MEL-5; assay: Anticancer activity against human SK-MEL-5 cells; outline: as §1
# [3] = test system: NCI-H226; assay: Anticancer activity against human NCI-H226 cells; outline: as §1
# [4] = test system: SF-268; assay: Anticancer activity against human SF268 cells; outline: as §1
# [5] = test system: LOX IMVI; assay: Anticancer activity against human LOXIMVI cells; outline: as §1
# [6] = test system: CAKI-1; assay: Anticancer activity against human Caki1 cells; outline: as §1
# [7] = Anticancer activity against human Hs 578T cells; outline: as §1
# [8] = test system: OVCAR-3; assay: Anticancer activity against human OVCAR3 cells; outline: as §1
# [9] = test system: T47D; assay: Anticancer activity against human T47D cells
# Outline: (§2)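 NCI 60-cell-line panel. A single-dose (10 µM) prescreen was run first. Compounds giving over 60% growth inhibition in at least eight lines then went to five-dose response studies. Dose-response curves of effect versus log10 concentration. GI50 is the molar concentration giving a 50% reduction in net protein increase versus control cells. LC50 is the concentration lethal to 50% of cells.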
# [10] = test system: HCT-116; assay: Anticancer activity against human HCT116 cells; outline: as §1
# [11] = test system: SW-620; assay: Anticancer activity against human SW620 cells; outline: as §2
# [12] = test system: MCF7; assay: Anticancer activity against human MCF7 cells; outline: as §1
# [13] = test system: TK-10; assay: Anticancer activity against human TK10 cells; outline: as §2
# [14] = test system: UACC-257; assay: Anticancer activity against human UACC257 cells; outline: as §2
# [15] = test system: 786-0; assay: Anticancer activity against human 786-0 cells; outline: as §1
# [16] = test system: MOLT-4; assay: Anticancer activity against human MOLT4 cells; outline: as §1
# [17] = test system: UACC-62; assay: Anticancer activity against human UACC62 cells; outline: as §2
# [18] = test system: SF-539; assay: Anticancer activity against human SF539 cells; outline: as §1
# [19] = Anticancer activity against human NCI/ADR cells; conditions: NCI/ADR-RES; outline: as §1
# [20] = test system: SNB-19; assay: Anticancer activity against human SNB19 cells; outline: as §1
# [21] = test system: U-251; assay: Anticancer activity against human U251 cells; outline: as §2
# [22] = test system: OVCAR-8; assay: Anticancer activity against human OVCAR8 cells; outline: as §1
# [23] = test system: BT-549; assay: Anticancer activity against human BT549 cells; outline: as §1
# [24] = test system: A498; assay: Anticancer activity against human A498 cells; outline: as §1
# [25] = test system: SNB-75; assay: Anticancer activity against human SNB75 cells; outline: as §2
# [26] = test system: SK-OV-3; assay: Anticancer activity against human SKOV3 cells; outline: as §1
# [27] = test system: ACHN; assay: Anticancer activity against human ACHN cells; outline: as §1
# [28] = test system: COLO 205; assay: Anticancer activity against human COLO205 cells; outline: as §1
# [29] = test system: HCC 2998; assay: Anticancer activity against human HCC2998 cells; outline: as §1
# [30] = test system: OVCAR-5; assay: Anticancer activity against human OVCAR5 cells; outline: as §1
# [31] = test system: NCI-H23; assay: Anticancer activity against human NCI-H23 cells; outline: as §1
# [32] = test system: IGROV-1; assay: Anticancer activity against human IGROV1 cells; outline: as §1
# [33] = test system: HOP-62; assay: Anticancer activity against human HOP62 cells; outline: as §1
# [34] = test system: HT-29; assay: Anticancer activity against human HT-29 cells; outline: as §1
# [35] = test system: A549; assay: Anticancer activity against human A549 cells; outline: as §1
# [36] = test system: OVCAR-4; assay: Anticancer activity against human OVCAR4 cells; outline: as §1
# [37] = test system: MDA-MB-468; assay: Anticancer activity against human MDA-MB-468 cells; outline: as §1
# [38] = test system: HL-60(TB); assay: Anticancer activity against human HL-60(TB) cells; outline: as §1
# [39] = test system: UO-31; assay: Anticancer activity against human UO31 cells; outline: as §2
# [40] = test system: SK-MEL-2; assay: Anticancer activity against human SK-MEL-2 cells; outline: as §1
# [41] = test system: CCRF-CEM; assay: Anticancer activity against human CCRF-CEM cells; outline: as §1
# [42] = test system: Malme-3M; assay: Anticancer activity against human MALME-3M cells; outline: as §1
# [43] = Anticancer activity against human […] cells; outline: as §1
# [44] = test system: MDA-MB-435; assay: Anticancer activity against human MDA-MB-435 cells; outline: as §1
# [45] = test system: PC-3; assay: Anticancer activity against human PC3 cells; outline: as §1
# [46] = test system: KM12; assay: Anticancer activity against human KM12 cells; outline: as §1
# [47] = test system: SN12C; assay: Anticancer activity against human SN12C cells; outline: as §1
# [48] = test system: EKVX; assay: Anticancer activity against human EKVX cells; outline: as §1
# [49] = test system: K562; assay: Anticancer activity against human K562 cells; outline: as §1
# [50] = test system: SF-295; assay: Anticancer activity against human SF295 cells; outline: as §1
# [51] = test system: NCI-H322M; assay: Anticancer activity against human NCI-H322M cells; outline: as §1
# [52] = test system: RXF 393; assay: Anticancer activity against human RXF393 cells; outline: as §1
# [53] = test system: MDA-MB-231; assay: Anticancer activity against human MDA-MB-231 cells; outline: as §1
# [54] = test system: NCI-H460; assay: Anticancer activity against human NCI-H460 cells; outline: as §1
# [55] = test system: M14; assay: Anticancer activity against human M14 cells; outline: as §1
# [56] = read-out: LC50 (the source's name)
structure (smiles),measurement,setting,value
COC(=O)c1ccc2c(/C=C3\NC(=O)NC3=O)cn(Cc3ccc(C#N)cc3)c2c1,GI50,[1],3.79 µM
same,CC50,[1]; [56],> 100 µM
same,GI50,[2],3.25 µM
same,CC50,[2]; [56],> 100 µM
same,GI50,[3],5.94 µM
same,CC50,[3]; [56],> 100 µM
same,GI50,[4],4.22 µM
same,CC50,[4]; [56],> 100 µM
same,GI50,[5],1.43 µM
same,CC50,[5]; [56],> 100 µM
same,GI50,[6],2.74 µM
same,CC50,[6]; [56],> 100 µM
same,GI50,[7],0.97 µM
same,CC50,[7]; [56],> 100 µM
same,GI50,[8],2.05 µM
same,CC50,[8]; [56],> 100 µM
same,GI50,[9],1.5 µM
same,CC50,[9]; [56],> 100 µM
same,GI50,[10],1.21 µM
same,CC50,[10]; [56],> 100 µM
same,GI50,[11],2.27 µM
same,CC50,[11]; [56],> 100 µM
same,GI50,[12],3.55 µM
same,CC50,[12]; [56],> 100 µM
same,GI50,[13],3.87 µM
same,CC50,[13]; [56],> 100 µM
same,GI50,[14],4.2 µM
same,CC50,[14]; [56],> 100 µM
same,GI50,[15],2.36 µM
same,CC50,[15]; [56],> 100 µM
same,GI50,[16],1.38 µM
same,CC50,[16]; [56],> 100 µM
same,GI50,[17],1.27 µM
same,CC50,[17]; [56],51 µM
same,GI50,[18],2.39 µM
same,CC50,[18]; [56],> 100 µM
same,GI50,[19],> 100 µM
same,CC50,[19]; [56],> 100 µM
same,GI50,[20],3.77 µM
same,CC50,[20]; [56],> 100 µM
same,GI50,[21],2.03 µM
same,CC50,[21]; [56],59.1 µM
same,GI50,[22],3.75 µM
same,CC50,[22]; [56],> 100 µM
same,GI50,[23],1.24 µM
same,CC50,[23]; [56],> 100 µM
same,GI50,[24],0.55 µM
same,CC50,[24]; [56],> 100 µM
same,GI50,[25],4.6 µM
same,CC50,[25]; [56],> 100 µM
same,GI50,[26],0.86 µM
same,CC50,[26]; [56],79.8 µM
same,GI50,[27],2.08 µM
same,CC50,[27]; [56],> 100 µM
same,GI50,[28],3.16 µM
same,CC50,[28]; [56],> 100 µM
same,GI50,[29],2.43 µM
same,CC50,[29]; [56],85 µM
same,GI50,[30],5.51 µM
same,CC50,[30]; [56],> 100 µM
same,GI50,[31],4.07 µM
same,CC50,[31]; [56],> 100 µM
same,GI50,[32],0.66 µM
same,CC50,[32]; [56],> 100 µM
same,GI50,[33],3.58 µM
same,CC50,[33]; [56],73 µM
same,GI50,[34],5.99 µM
same,CC50,[34]; [56],> 100 µM
same,GI50,[35],4.44 µM
same,CC50,[35]; [56],> 100 µM
same,GI50,[36],4.13 µM
same,CC50,[36]; [56],> 100 µM
same,GI50,[37],4.14 µM
same,CC50,[37]; [56],> 100 µM
same,GI50,[38],2.54 µM
same,CC50,[38]; [56],> 100 µM
same,GI50,[39],2.7 µM
same,CC50,[39]; [56],> 100 µM
same,GI50,[40],0.3 µM
same,CC50,[40]; [56],30.6 µM
same,GI50,[41],3.06 µM
same,CC50,[41]; [56],> 100 µM
same,GI50,[42],2.01 µM
same,CC50,[42]; [56],> 100 µM
same,GI50,[43],3.61 µM
same,CC50,[43]; [56],> 100 µM
same,GI50,[44],2.76 µM
same,CC50,[44]; [56],> 100 µM
same,GI50,[45],2.44 µM
same,CC50,[45]; [56],> 100 µM
same,GI50,[46],3.73 µM
same,CC50,[46]; [56],> 100 µM
same,GI50,[47],2.8 µM
same,CC50,[47]; [56],> 100 µM
same,GI50,[48],4.22 µM
same,CC50,[48]; [56],> 100 µM
same,GI50,[49],0.97 µM
same,CC50,[49]; [56],> 100 µM
same,GI50,[50],3.09 µM
same,CC50,[50]; [56],> 100 µM
same,GI50,[51],0.72 µM
same,CC50,[51]; [56],> 100 µM
same,GI50,[52],0.58 µM
same,CC50,[52]; [56],> 100 µM
same,GI50,[53],3.32 µM
same,CC50,[53]; [56],> 100 µM
same,GI50,[54],2.91 µM
same,CC50,[54]; [56],> 100 µM
same,GI50,[55],1.43 µM
same,CC50,[55]; [56],> 100 µM
